The source of these data is ChEMBL document CHEMBL1141594, “Synthesis, radiosynthesis, and biological evaluation of new proteasome inhibitors in a tumor targeting approach” (J Med Chem, 2008).

The term Kp denotes tissue or fluid exposure divided by exposure in the circulation. Broadly, the IC50 is the concentration that inhibits the measured activity by half. Read a low IC50 as greater potency.

The structures appear in SMILES notation. Residues, ends and D or L forms follow the SMILES beside them. *: point of attachment. Cbz = O=C(OCc1ccccc1)*

Data set [1] in a line: Biodistribution in tumor of C57/BL6 mouse bearing B16 cells assessed as remaining drug level at 0.07 uM, iv after 3 hrs. Particulars: read-out: Drug uptake. Format: ADME, organism-based, C57Bl/6, Neoplasm. In a few lines: (§1)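 ¹²⁵I-labelled compound given to C57Bl/6J mice with subcutaneous B16 melanoma. Organs and tissues sampled at 15 min, 30 min, 1 h, 3 h and 6 h post-injection. Radioactivity expressed as % injected dose per unit organ mass. Feces and urine collected over 72 h for elimination.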

Data set [2] can be described thus: Biodistribution in lung of C57/BL6 mouse bearing B16 cells at 0.07 uM, iv. In kind it is ADME, organism-based, C57Bl/6. Particulars: read-out: Drug uptake. In a few lines:
as §1

Data set [3] can be described thus: Ratio of biodistribution in tumor to blood in C57/BL6 mouse bearing mouse B16 cells. Format: ADME, organism-based, C57Bl/6.
Data set [4] can be described thus: Biodistribution in liver of C57/BL6 mouse bearing B16 cells at 0.07 uM, iv. In kind it is ADME, organism-based, C57Bl/6. The settings on record: read-out: Drug uptake. The gist of the method:
as §1

Data set [5] relates to Mus musculus. Nature of the data set: Drug metabolism in C57/BL6 mouse bearing B16 cells assessed as elimation in faeces and urine at 0.07 uM, iv after 72 hrs. The settings on record: in vivo. In kind it is ADME, organism-based, C57Bl/6. In a few lines: as §1
Data set [6] in a line: Biodistribution in tumor of C57/BL6 mouse bearing B16 cells at 0.07 uM, iv after 15 mins. In kind it is ADME, organism-based, C57Bl/6, Neoplasm. The settings on record: read-out: Drug uptake. In a few lines: as §1
The nature of data set [7]: Biodistribution in tumor of C57/BL6 mouse bearing B16 cells assessed as remaining drug level at 0.07 uM, iv after 6 hrs. The settings on record: read-out: Drug uptake. Format: ADME, organism-based, C57Bl/6, Neoplasm. In a few lines:
as §1

Data set [8] is described as follows: Biodistribution in kidney of C57/BL6 mouse bearing B16 cells at 0.07 uM, iv. Format: ADME, organism-based, C57Bl/6. Particulars: read-out: Drug uptake. In a few lines: as §1
Data set [9] is described as follows: Growth inhibition of human IPC227F cells after 48 hrs. In kind it is functional. The gist of the method: (§2)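 DMEM with 10% fetal calf serum, monolayer culture. 5 × 10³ cells/well seeded and left 24 h at 37 °C, 5% CO₂, humidified. Exposed 48 h to increasing concentrations. Growth measured with Hoechst 33342 dye. IC₅₀ is the mean ± SD of three independent experiments, each in triplicate. Compounds tested as hydrochloride salts.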

The subject of data set [10] is B16. Nature of the data set: Growth inhibition of mouse B16 cells after 48 hrs. Format: functional, cell-based. The settings on record: B16, 48 h. The gist of the method: as §2

Consider `CCN(CC)CCNC(=O)c1ccc(C(=O)N[C@@H](CC(C)C)C(=O)N[C@@H](CC(C)C)C(=O)N[C@H](C=O)CC(C)C)c([125I])c1.Cl`, for which, in [1], the tissue uptake at 3 h, 0.07 µM stood at 1.2 %ID/g. Moreover, the tissue uptake at 0.07 µM in data set [2] was 16.3 %ID/g; in [4], 8.9 %ID/g; in data set [8], 4.9 %ID/g. For the same compound, the Kp in data set [3] was no less than 1. Besides, the Activity in data set [5] came out at 87%. Moreover, the tissue uptake at 0.25 h, 0.07 µM in data set [6] stood at 2.7 %ID/g. Also, the tissue uptake at 6 h, 0.07 µM in data set [7] was determined as 1.2 %ID/g.
As for `CCN(CC)CCNC(=O)c1ccc(C(=O)N[C@@H](CC(C)C)C(=O)N[C@@H](CC(C)C)C(=O)N[C@H](C=O)CC(C)C)c(NNN2CCCC2)c1`, the IC50 was found to be 1850 nM in [9] and 530 nM in data set [10].
`CCN(CC)CCNC(=O)c1ccc(C(=O)N[C@@H](CC(C)C)C(=O)N[C@@H](CC(C)C)C(=O)N[C@H](C=O)CC(C)C)cc1`: the IC50 amounted to 640 nM in data set [9] and 1300 nM in [10]. Moreover, the tissue uptake at 0.07 µM in data set [4] turned out to be 5.95 %ID/g.
Regarding `CCN(CC)CCNC(=O)c1ccc(C(=O)N[C@@H](CC(C)C)C(=O)N[C@@H](CC(C)C)C(=O)N[C@H](C=O)CC(C)C)c(I)c1`, the IC50 in data set [9] turned out to be 3580 nM; in [10] it was 1790 nM.
As to `CCN(CC)CCNC(=O)c1ccc(C(=O)N[C@@H](CC(C)C)C(=O)N[C@@H](CC(C)C)C(=O)N[C@H](C=O)CC(C)C)c(/N=N/N2CCCC2)c1`, the figures for the IC50 in data set [9] and in [10] were 180 nM and 20 nM, respectively.
The matching figures for `CC(C)C[C@@H](C=O)NC(=O)[C@H](CC(C)C)NC(=O)[C@H](CC(C)C)NC(=O)OCc1ccccc1` (Cbz-Leu-Leu-Leu-aldehyde): 77 nM and 42 nM.
